Data reported in article PMC12583737 (Nature Communications, 2025).

Experiments:
V5-tagged FBXO22 = assay: Cellular thermal stability shift assay; assay type: binding; conditions: lysates of HCC515 expressing V5-tagged FBXO22
Summary of the method: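 It got 10 µM neddylation inhibitor for 10 min, then compound or DMSO for 30 min at room temperature. Aliquots were heated 3 min across 38–71 °C in 3-degree steps and cleared at 20,000 g. Soluble V5-FBXO22 was read by anti-V5 immunoblot.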

[1] = tested on: SMARCA2-nanoLuc and FBXO22-HaloTag; assay: SMARCA2/FBXO22 NanoBRET ternary complex assay in FBXO22 knockout HCC515 cells; assay type: cell-based; conditions: FBXO22 knockout HCC515, overnight, 10 µM MLN4924
Summary of the method: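 FBXO22-knockout HCC515 cells were transiently co-transfected with SMARCA2-NanoLuc and FBXO22-HaloTag at a 1:20 ratio (FuGENE HD). They were replated next day at 25,000 per well with or without HaloTag 618 ligand and left overnight. Cells were pretreated 1 h with 10 µM MLN4924, which was kept throughout, then dosed with test compound or a control PROTAC for 24 h. Emissions at 460/618 nm were read 10 min after substrate. Ratio ×1000 gave mBU, with the no-ligand value subtracted. Mean ± sd, n = 2–6.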

| Structure (SMILES) | thermal stability of FBXO22 (V5-tagged FBXO22) | BRET signal (ternary complex SMARCA2/FBXO22) [1] |
| --- | --- | --- |
| Nc1nnc(-c2ccccc2O)cc1N1CC2CCC(C1)N2c1ccnc(F)c1 [Compound 7] | not observed | – |
| Cc1ncsc1-c1ccc([C@H](C)NC(=O)[C@@H]2C[C@@H](O)CN2C(=O)[C@@H](c2cc(N3CCC(CN4CCC(OC5CC(Oc6cc(N7C8CCC7CN(c7cc(-c9ccccc9O)nnc7N)C8)ccn6)C5)CC4)CC3)no2)C(C)C)cc1 (some centres unmarked) [Compound A947] | – | not observed |
